Assay [1] deals with KCL-22. Description: Cytotoxicity against human KCL22 cells assessed as reduction in cell viability at 1 uM after 48 hrs by MTS assay. It is filed as functional, cell-based. In short, it runs like this: (§1)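 Single-concentration screen: KCL-22 cells, or KCL-22 cells expressing T315I mutant Bcr-Abl, grown in RPMI-1640 with 10% FBS. Cells were seeded at 10 000/well, held overnight at 37 °C in 5% CO2, then exposed to 1 μM compound for 48 h, with DMSO as vehicle control. Viability was read by MTS tetrazolium-to-formazan conversion, absorbance 490 nm, in triplicate.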
(Tetrazolium assays rely on reduction of a dye to a coloured formazan, in cell work by metabolically active cells.)

Assay [2] relates to KCL-22. In words: Cytotoxicity against human KCL22 cells harboring ABL1 T315I mutant assessed as reduction in cell viability at 1 uM after 48 hrs by MTS assay. In kind it is functional, cell-based. In short, it runs like this:
as §1

Calls of active or inactive are those of the source. The rule behind the calls is not given here.

For the molecule `N#Cc1ccc2c(c1)C(=O)/C(=C1/C(=O)Nc3c1cccc3C(F)(F)F)N2`, the outcome with KCL-22 [1] and with KCL-22 [2] was inactive.
For `Nc1cc2c(cc1Br)NC(=O)/C2=C1\Nc2ccccc2\C1=N/O`, the result with KCL-22 [1] and in the assay on KCL-22 [2] was inactive.
On to `COC(=O)c1ccc2c(c1)C(=N\O)/C(=C1/C(=O)Nc3c1cccc3C(F)(F)F)N2`, for which the result with KCL-22 [1] and in the assay with KCL-22 [2] was inactive.
As for `COC(=O)c1ccc2c(c1)NC(=C1\C(=O)Nc3c1cccc3C(F)(F)F)/C2=N/OCCN1CCNCC1`, the result with KCL-22 [1] and with KCL-22 [2] was inactive.
Take `O=C1Nc2c(I)cccc2/C1=C1/Nc2ccccc2/C1=N\O`: the outcome in the assay with KCL-22 [1] and in the assay with KCL-22 [2] was inactive.
Consider `CN1C(=O)/C(=C2\Nc3ccccc3C2=O)c2cccc(I)c21`, for which the outcome in the assay on KCL-22 [1] and with KCL-22 [2] was inactive.
Regarding `O=C1Nc2c(cccc2C(F)(F)F)/C1=C1/Nc2ccc(C(=O)O)cc2/C1=N\O`, the outcome in the assay on KCL-22 [1] and in the assay with KCL-22 [2] was inactive.
On to `O=C1Nc2cc(Cl)c(Cl)cc2/C1=C1/Nc2ccccc2C1=O`, for which the result in the assay on KCL-22 [1] and with KCL-22 [2] was inactive.
Take `CC(=O)O/N=C1/C(=C2/C(=O)Nc3cc(Br)c(C)cc32)Nc2ccccc21`: the result in the assay with KCL-22 [1] and in the assay with KCL-22 [2] was inactive.
Consider `COC(=O)c1ccc2c(c1)C(=N\O)/C(=C1/C(=O)Nc3c(Br)cccc31)N2`, for which the outcome with KCL-22 [1] and with KCL-22 [2] was inactive.
`O=C1Nc2c(cccc2C(F)(F)F)/C1=C1/Nc2ccc(-c3nnn[nH]3)cc2C1=O`: the result in the assay with KCL-22 [1] and with KCL-22 [2] was inactive.
For `O=C1Nc2ccccc2/C1=C1/Nc2cc(Br)ccc2C1=O`, the outcome with KCL-22 [1] and in the assay with KCL-22 [2] was inactive.
Consider `O=C1Nc2c(Br)cccc2/C1=C1/Nc2cc(C(=O)O)ccc2/C1=N\OCCN1CCNCC1`, for which the outcome in the assay with KCL-22 [1] and with KCL-22 [2] was inactive.
On to `CN1C(=O)/C(=C2\Nc3ccccc3\C2=N/OCCN2CCNCC2)c2cccc(Br)c21`, for which the outcome in the assay with KCL-22 [1] and with KCL-22 [2] was inactive.
Take `O=C1Nc2cc(Br)c([N+](=O)[O-])cc2/C1=C1/Nc2ccccc2C1=O`: the outcome in the assay with KCL-22 [1] and in the assay with KCL-22 [2] was inactive.
Consider `O=C1Nc2c(F)cccc2/C1=C1/Nc2ccccc2C1=O`, for which the result in the assay on KCL-22 [1] and in the assay with KCL-22 [2] was inactive.
Turning to `O=C1Nc2c(Br)cccc2/C1=C1/Nc2ccccc2/C1=N\O`, the outcome with KCL-22 [1] and in the assay with KCL-22 [2] was inactive.
On to `O=C1Nc2c(F)cccc2/C1=C1/Nc2ccccc2/C1=N\O`, for which the result in the assay on KCL-22 [1] and with KCL-22 [2] was inactive.
As to `COC(=O)c1ccc2c(c1)N/C(=C1\C(=O)Nc3c(Br)cccc31)C2=O`, the outcome in the assay on KCL-22 [1] and with KCL-22 [2] was inactive.
`CN1C(=O)/C(=C2\Nc3ccccc3C2=O)c2cccc(Cl)c21`: the outcome in the assay on KCL-22 [1] and with KCL-22 [2] was inactive.
Turning to `COC(=O)c1ccc2c(c1)NC(=C1\C(=O)Nc3c(Br)cccc31)/C2=N/OCCN1CCNCC1`, the result in the assay with KCL-22 [1] and with KCL-22 [2] was inactive.
As for `O=C1Nc2c(cccc2C(F)(F)F)/C1=C1/Nc2ccc(C(=O)O)cc2/C1=N\OCCN1CCNCC1`, the result in the assay on KCL-22 [1] and with KCL-22 [2] was inactive.
Take `CN1C(=O)/C(=C2\Nc3ccccc3\C2=N/O)c2cccc(I)c21`: the result in the assay on KCL-22 [1] and with KCL-22 [2] was inactive.
On to `O=C1Nc2c(cccc2C(F)(F)F)/C1=C1/Nc2ccc(-c3nnn[nH]3)cc2/C1=N\O`, for which the outcome with KCL-22 [1] and in the assay on KCL-22 [2] was inactive.
For the molecule `CN1C(=O)/C(=C2\Nc3ccccc3\C2=N/O)c2cccc(Cl)c21`, the result with KCL-22 [1] and with KCL-22 [2] was inactive.
Turning to `COC(=O)c1ccc2c(c1)C(=N\OCCN1CCNCC1)/C(=C1/C(=O)Nc3c(Br)cccc31)N2`, the result in the assay with KCL-22 [1] and with KCL-22 [2] was inactive.
Regarding `O=C1Nc2ccccc2/C1=C1/Nc2ccccc2C1=O`, the result in the assay with KCL-22 [1] and in the assay with KCL-22 [2] was inactive.
Take `O=C1Nc2c(Br)cccc2/C1=C1/Nc2ccc(/C=N/O)cc2/C1=N\O`: the result with KCL-22 [1] and in the assay on KCL-22 [2] was inactive.
Turning to `O=C1Nc2c(Br)cccc2/C1=C1/Nc2ccc(-c3nnn[nH]3)cc2C1=O`, the result in the assay on KCL-22 [1] and in the assay on KCL-22 [2] was inactive.
With `Cc1cc2c(cc1Br)NC(=O)/C2=C1\Nc2ccccc2C1=O`, the result with KCL-22 [1] and in the assay on KCL-22 [2] was inactive.
For the molecule `COC(=O)c1ccc2c(c1)C(=O)/C(=C1/C(=O)Nc3c(Br)cccc31)N2`, the result with KCL-22 [1] and with KCL-22 [2] was inactive.
For `O=C1Nc2cc(Br)c([N+](=O)[O-])cc2/C1=C1/Nc2ccccc2/C1=N\O`, the result with KCL-22 [1] and with KCL-22 [2] was inactive.
Turning to `CN1C(=O)/C(=C2\Nc3ccccc3\C2=N/O)c2cccc(Br)c21`, the result with KCL-22 [1] and in the assay with KCL-22 [2] was inactive.
As for `O=C1Nc2c(Br)cccc2/C1=C1/Nc2cc(C(=O)O)ccc2/C1=N\O`, the outcome with KCL-22 [1] and in the assay on KCL-22 [2] was inactive.
Regarding `O=C1Nc2ccccc2/C1=C1/Nc2cc(Br)ccc2/C1=N\O`, the outcome with KCL-22 [1] and in the assay with KCL-22 [2] was inactive.
As to `CC(=O)O/N=C1/C(=C2/C(=O)Nc3cc(Br)c([N+](=O)[O-])cc32)Nc2ccccc21`, the outcome in the assay with KCL-22 [1] and in the assay with KCL-22 [2] was inactive.
For the molecule `O=C1Nc2ccccc2/C1=C1/Nc2ccccc2/C1=N\O`, the outcome in the assay on KCL-22 [1] and in the assay with KCL-22 [2] was inactive.
As to `O=C1Nc2c(cccc2C(F)(F)F)/C1=C1/Nc2cc(C(=O)O)ccc2/C1=N\OCCN1CCNCC1`, the result in the assay with KCL-22 [1] and in the assay on KCL-22 [2] was inactive.
For the molecule `O=C1Nc2c(I)cccc2/C1=C1/Nc2ccccc2C1=O`, the outcome in the assay on KCL-22 [1] and with KCL-22 [2] was inactive.
Consider `COC(=O)c1ccc2c(c1)NC(=C1\C(=O)Nc3c1cccc3C(F)(F)F)/C2=N/O`, for which the outcome with KCL-22 [1] and in the assay on KCL-22 [2] was inactive.
On to `O=C1Nc2c(cccc2C(F)(F)F)/C1=C1/Nc2cc(C(=O)O)ccc2/C1=N\O`, for which the result in the assay with KCL-22 [1] and in the assay on KCL-22 [2] was inactive.
With `N#Cc1ccc2c(c1)C(=N\O)/C(=C1/C(=O)Nc3c1cccc3C(F)(F)F)N2`, the result in the assay on KCL-22 [1] and in the assay on KCL-22 [2] was inactive.
As for `COC(=O)c1ccc2c(c1)C(=O)/C(=C1/C(=O)Nc3c1cccc3C(F)(F)F)N2`, the result in the assay on KCL-22 [1] and with KCL-22 [2] was inactive.
On to `O=C1Nc2c(cccc2C(F)(F)F)/C1=C1/Nc2ccccc2C1=O`, for which the result in the assay on KCL-22 [1] and in the assay on KCL-22 [2] was inactive.
`O=C1Nc2c(cccc2C(F)(F)F)/C1=C1/Nc2ccccc2/C1=N\O`: the result in the assay with KCL-22 [1] and in the assay with KCL-22 [2] was inactive.
For the molecule `CC(=O)O/N=C1/C(=C2/C(=O)N(C(C)=O)c3cc(Br)c([N+](=O)[O-])cc32)Nc2ccccc21`, the outcome in the assay with KCL-22 [1] and with KCL-22 [2] was inactive.
On to `O=C1Nc2c(cccc2C(F)(F)F)/C1=C1/Nc2ccccc2/C1=N\OCCN1CCNCC1`, for which the outcome with KCL-22 [1] and in the assay on KCL-22 [2] was inactive.
With `O=C1Nc2c(Br)cccc2/C1=C1/Nc2ccccc2C1=O`, the outcome in the assay on KCL-22 [1] and with KCL-22 [2] was inactive.
Consider `O=C1Nc2c(Br)cccc2/C1=C1/Nc2ccc(C(=O)O)cc2/C1=N\O`, for which the result in the assay with KCL-22 [1] and in the assay on KCL-22 [2] was inactive.
On to `COC(=O)c1ccc2c(c1)NC(=C1\C(=O)Nc3c(Br)cccc31)/C2=N/O`, for which the result with KCL-22 [1] and in the assay with KCL-22 [2] was inactive.
With `O=C1Nc2c(Br)cccc2/C1=C1/Nc2ccc(-c3nnn[nH]3)cc2/C1=N\O`, the result in the assay with KCL-22 [1] and with KCL-22 [2] was inactive.
Turning to `O=C1Nc2c(Cl)cccc2/C1=C1/Nc2ccccc2/C1=N\O`, the result with KCL-22 [1] and in the assay on KCL-22 [2] was inactive.
Take `COC(=O)c1ccc2c(c1)N/C(=C1\C(=O)Nc3c1cccc3C(F)(F)F)C2=O`: the result in the assay with KCL-22 [1] and in the assay on KCL-22 [2] was inactive.
Consider `O=C1Nc2c(Br)cccc2/C1=C1/Nc2ccc(C(=O)O)cc2/C1=N\OCCN1CCNCC1`, for which the result in the assay with KCL-22 [1] and in the assay on KCL-22 [2] was inactive.
Regarding `O=C1Nc2c(Cl)cccc2/C1=C1/Nc2ccccc2C1=O`, the result with KCL-22 [1] and in the assay with KCL-22 [2] was inactive.
Take `COC(=O)c1ccc2c(c1)C(=N\OCCN1CCNCC1)/C(=C1/C(=O)Nc3c1cccc3C(F)(F)F)N2`: the outcome in the assay on KCL-22 [1] and with KCL-22 [2] was inactive.
As to `O=C1Nc2c(cccc2C(F)(F)F)/C1=C1/Nc2ccccc2/C1=N\OCCN1CCN(CCO)CC1`, the result in the assay on KCL-22 [1] and in the assay with KCL-22 [2] was inactive.
Take `COC(=O)c1ccc2c(c1)C(=O)/C(=C1/C(=O)N(C)c3c(Br)cccc31)N2`: the outcome with KCL-22 [1] and in the assay on KCL-22 [2] was inactive.
Regarding `O=C1Nc2c(Br)cccc2/C1=C1/Nc2ccccc2/C1=N\OCCN1CCNCC1`, the result in the assay on KCL-22 [1] and with KCL-22 [2] was inactive.

Source of the values: ChEMBL document CHEMBL4041496, “Natural-Based Indirubins Display Potent Cytotoxicity toward Wild-Type and T315I-Resistant Leukemia Cell Lines” (J Nat Prod, 2016).
